Assay outcomes from PubChem.
MOR-DOR ag: agonists of OPRM1-OPRD1 heterodimerization, primary screen, cell-based, luminescence; hit rate 0.3% among 340,000; cells; AID 504326, 2011; activation, % at 9.3 µM; in the data active = activation above about 18%
HTR5A ag: HTR5A agonists in luminescence cell assay, primary screen, counter-screen for OPRM1-OPRD1 heterodimer agonist project, full-deck HTS. 5-hydroxytryptamine receptor 5A (Homo sapiens), P47898. cell-based. activation, % at 9.3 µM. hit rate 0.61% among 340,000; in the data active = activation mostly above about 9.5%, no sharp cut-off; inactive = mostly below about 7.6%
Target sequence (P47898 whole entry, looked up): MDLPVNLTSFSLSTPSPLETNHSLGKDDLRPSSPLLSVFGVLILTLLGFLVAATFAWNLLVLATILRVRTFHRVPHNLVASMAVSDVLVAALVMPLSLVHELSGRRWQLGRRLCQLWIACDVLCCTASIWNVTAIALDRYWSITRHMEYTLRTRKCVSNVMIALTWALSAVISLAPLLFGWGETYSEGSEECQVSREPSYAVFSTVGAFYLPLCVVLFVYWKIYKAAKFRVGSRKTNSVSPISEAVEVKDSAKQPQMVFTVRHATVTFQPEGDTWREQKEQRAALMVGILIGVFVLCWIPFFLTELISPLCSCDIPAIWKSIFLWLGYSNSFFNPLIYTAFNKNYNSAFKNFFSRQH
MOR-DOR inv ag: inverse agonists of MOR-DOR heterodimerization, primary screen, cell-based, luminescence; Mu-type opioid receptor (Homo sapiens) + Delta-type opioid receptor (Homo sapiens), …; cell-based MOR-DOR heterodimer luminescence, inverse agonism; inhibition, % at 9.3 µM; hit rate 0.21% among 340,000; in the data active = inhibition above about 22%, passing the limit was not always enough
HTR5A inv ctr: HTR5A inverse agonists in luminescence cell assay, primary screen, counter-screen for OPRM1-OPRD1 heterodimer inverse agonist project, full-deck HTS. HTR5A cell line, inverse agonism. inhibition, % at 9.3 µM. hit rate 0.083% among 340,000. AID 504634, 2011; in the data active = inhibition mostly above about 23%, no sharp cut-off; inactive = mostly below about 18%
MC4R antag cAMP: MC4R antagonists of cAMP signaling, primary screen, cell-based, TR-FRET, antagonist arm of biased-ligand search | inhibition, % at 6.5 µM | hit rate 0.48% among 360,000 | Melanocortin receptor 4 (Homo sapiens), P32245 | MC4R-expressing cells, MTII-stimulated cAMP, LANCE TR-FRET | AID 540295, 2011;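 active = inhibition above its plate's cutoff, the mean of tested wells on that plate plus 3 SD, cut at about 29% in these data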
Target sequence (P32245 whole entry, looked up): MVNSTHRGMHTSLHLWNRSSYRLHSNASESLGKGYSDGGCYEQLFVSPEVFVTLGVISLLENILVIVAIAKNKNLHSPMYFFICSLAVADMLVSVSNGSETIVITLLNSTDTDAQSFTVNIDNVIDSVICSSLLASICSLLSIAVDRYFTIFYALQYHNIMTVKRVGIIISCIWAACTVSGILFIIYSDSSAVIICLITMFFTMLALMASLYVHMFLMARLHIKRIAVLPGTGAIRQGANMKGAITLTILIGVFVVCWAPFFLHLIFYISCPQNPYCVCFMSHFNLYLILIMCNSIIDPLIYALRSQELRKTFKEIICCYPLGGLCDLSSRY
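Material – human MC4R-expressing U2OS cells · Repeats – no replicates · Detection – TR-FRET with Eu-cAMP and labeled anti-cAMP, 671 nm · Times – compound 30 min, challenge 1 h, detection 1 h · Compound – single nominal compound dose of 6.5 µM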
MC4R ag barr: MC4R agonists recruiting beta-arrestin, primary screen, cell-based, luminescence, agonist arm of biased-ligand search | Melanocortin receptor 4 (Homo sapiens), P32245 | U2OS MC4R beta-arrestin complementation; percent of melanotan II response, DMSO zero | activation, % at 8.9 µM | hit rate 0.98% among 360,000;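 active = activation above a per-plate cutoff, the mean activation of sample wells on that plate plus 3 SD, cut at about 8% in these data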
U2OS cAMP counter: nonselective cAMP signaling inhibitors, parental cells, counter-screen for MC4R biased antagonist project, cell-based, TR-FRET, U2OS, forskolin, triplicate; shares compounds with MC4R antag cAMP; LANCE TR-FRET; inhibition, % at 6.5 µM; hit rate 26% among 1,600;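 active = mean inhibition over triplicates above the low-control well mean plus 3 SD, set per campaign, cut at about 13% in these data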;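 note: signal is single emission at 671 nm which falls as cellular cAMP rises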
MC4R cAMP antag: MC4R cAMP antagonists, retest, confirmation, cell-based, TR-FRET; inhibition, % at 6.5 µM; hit rate 27% among 1,600; MC4R-expressing cells, MTII-stimulated cAMP; shares compounds with MC4R antag cAMP; in the data active = inhibition above about 29%
Large screens that a line does not name were inactive (follow-up assays come after a bar, where shown). Compounds with a hit are over-represented: about 2.4% of the library has one in this group of screens.

CCN(CC)C(=O)CCCc1c[nH]c2ccccc12	MC4R antag cAMP 32 | U2OS cAMP counter inactive | MC4R cAMP antag inactive
CC(=O)c1nn(-c2cccc(Br)c2)cc1C(=O)c1ccc(Br)cc1	none
O=C(Nc1ccnn1C1CCN(Cc2ccccc2OC(F)F)CC1)c1cccnc1	none
Cn1c(Cl)cnc1C(O)(c1ccccc1)c1ccccc1	none
CCOc1cc(N2CCOCC2)c(OCC)cc1NC(=O)COC(=O)COc1ccc(C#N)cc1	MC4R antag cAMP 31 | U2OS cAMP counter inactive | MC4R cAMP antag inactive
Cc1ccc(-c2nc(CNC(=O)c3ccco3)cs2)cc1	none
COc1cccc(COC(=O)Cc2ccc(S(=O)(=O)N3CCOCC3)s2)c1OC	none
CC1CCCN(c2nc(-c3cccnc3)nc3scc(-c4ccccc4)c23)C1 (stereo unspecified)	MC4R antag cAMP 37.2 | U2OS cAMP counter inactive | MC4R cAMP antag inactive
COc1ccccc1C1(CCNC(C)c2cccs2)CCOC(C(C)C)C1 (stereo unspecified)	MC4R antag cAMP 47.0 (no result: MOR-DOR ag, HTR5A ag, MOR-DOR inv ag, HTR5A inv ctr) | U2OS cAMP counter inactive | MC4R cAMP antag 37.3
CNC(C)c1ccc(S(N)(=O)=O)cc1 (stereo unspecified)	MC4R antag cAMP 37.8 | U2OS cAMP counter inactive | MC4R cAMP antag inactive
CN(c1cccc(NC(=O)c2ccc(N(C)S(=O)(=O)c3ccccc3)cc2)c1)S(C)(=O)=O	MC4R antag cAMP 42 | U2OS cAMP counter inactive | MC4R cAMP antag inactive
O=C(Nc1ccncc1)c1cccc(S(=O)(=O)N2CCCC2)c1	none
CC(NC(=O)COC(=O)CNS(=O)(=O)/C=C/c1ccccc1)c1ccccc1 (stereo unspecified)	MC4R antag cAMP 29.7 | U2OS cAMP counter inactive | MC4R cAMP antag inactive
Cc1ccc(S(=O)(=O)Nc2ccccc2C(=O)N2CCCCC2C)c(C)c1NS(C)(=O)=O (stereo unspecified)	none
CCOC(=O)c1ccc(NC(=O)N2CCN(c3cccc(OC)c3)CC2)cc1	MC4R antag cAMP 29.0 | U2OS cAMP counter inactive | MC4R cAMP antag inactive
CC(C)Cc1nc2oc3c(Cl)ncnc3c2c2c1CCC2	MC4R antag cAMP 60 | U2OS cAMP counter inactive | MC4R cAMP antag 43
COCCNc1nc(-c2ccccc2F)c2sc(-c3ccccc3)cc2n1	none (no result: MOR-DOR ag, HTR5A ag, MOR-DOR inv ag, HTR5A inv ctr)
COc1ccc(CNC(=O)c2oc3ccc(S(=O)(=O)N4CCOCC4)cc3c2C)cc1	MC4R antag cAMP 31.8 | U2OS cAMP counter inactive | MC4R cAMP antag inactive
CCN(CC)S(=O)(=O)c1ccc(OC)c(NC(=O)COc2ccc3c(C)cc(=O)oc3c2)c1	MC4R antag cAMP 113.6 | U2OS cAMP counter 95.8 | MC4R cAMP antag 168.1
CCN(CC)CCCN(C(=O)c1ccc(Br)cc1)c1nc(-c2ccc(OC)cc2)cs1	none
COC(=O)c1ccc(CN2CCc3ccc(NC(=O)c4ccncc4)cc3C2)cc1	MC4R antag cAMP 29 | U2OS cAMP counter inactive | MC4R cAMP antag inactive
COc1ccc(Nc2c([N+](=O)[O-])ccc3c2=NC2(CCCCC2)N=3)cc1	none
COc1ccc(CNC(=S)Nc2ccc3nc(N4CCN(C)CC4)cc(C)c3c2)cc1	none
Cc1csc(=Nc2c(C)n(C)n(-c3ccccc3)c2=O)n1-c1ccccc1	none
CC(C)(C)c1nc(SCC(=O)NC2CCCC2)c2ccccc2n1	MC4R antag cAMP 29 | U2OS cAMP counter inactive | MC4R cAMP antag inactive
CC1(C)C(=O)Nc2ccccc2N1C(=O)COC(=O)c1cc(S(=O)(=O)N2CCOCC2)ccc1F	MC4R antag cAMP 35.9 | U2OS cAMP counter 17.0 | MC4R cAMP antag 45.8
CC1(C(=O)NS(=O)(=O)c2cccc(Cl)c2)CCN1C(=O)C1CCCCC1 (stereo unspecified)	none (no result: MOR-DOR ag, HTR5A ag, MOR-DOR inv ag, HTR5A inv ctr)
CC[C@]12c3[nH]c4ccc(OC)cc4c3CCN1C(=O)C(CC(=O)NCCC1=CCCCC1)C[C@@H]2C(=O)N1CCN(C(=O)C2CC2)CC1 (stereo partly specified)	none
COc1ccc(-c2c3c(nc4sc5c(Cl)nc(C)nc5c24)CCC3)cc1	MC4R antag cAMP 41 | U2OS cAMP counter 41 | MC4R cAMP antag 64
CCCS(=O)(=O)NC(=O)C1(C)CCN(C(=O)c2ccccc2Br)C1 (stereo unspecified)	none (no result: MOR-DOR ag, HTR5A ag, MOR-DOR inv ag, HTR5A inv ctr)
Cc1ccc(CSc2nnc(CNc3ccc(F)cc3)o2)cc1	none
Cc1ccc(Nc2nnc(SCn3nnc4ccccc4c3=O)s2)cc1	none
Cc1c(C(=O)Nc2c(F)cccc2F)sc2ncnc(N3CCN(c4ccccc4)CC3)c12	none
N#C/C(=C\c1ccc(OC(F)F)cc1)C(=O)N1CCCCC1	MC4R antag cAMP 32 | U2OS cAMP counter inactive | MC4R cAMP antag inactive
S=c1[nH]c2ccccc2n2c(=S)[nH]nc12	MC4R antag cAMP 31 | U2OS cAMP counter 46 | MC4R cAMP antag 74
CC(Sc1ccc2ccccc2n1)C(=O)O (stereo unspecified)	MC4R antag cAMP 58.0 | U2OS cAMP counter 42.2 | MC4R cAMP antag 76.7
CCOC(=O)c1c(C)[nH]c(C(=O)COC(=O)c2oc3ccc(OC)cc3c2C)c1C	none
Cc1cccc(-n2c(O)c(C=Nc3cc(O)ccc3C)c3ccccc3c2=O)n1	MC4R antag cAMP 31.2 | U2OS cAMP counter inactive | MC4R cAMP antag inactive
CC(C)c1ccc(NC(=O)CC2Oc3ccccc3NC2=O)cc1 (stereo unspecified)	none
CC(C)(C)OC(=O)NCCc1nnc(S(=O)(=O)Cc2ccc(Cl)cc2Cl)o1	MC4R antag cAMP 31.0 | U2OS cAMP counter inactive | MC4R cAMP antag 37.8
O=C(NCc1ccccc1)N1CCn2c(nc3ccccc32)C1	none (no result: MOR-DOR ag, HTR5A ag, MOR-DOR inv ag, HTR5A inv ctr)
COc1ccc(Cn2c(O)c(C=Nc3ccccc3C(=O)O)c3ccccc3c2=O)cc1	MC4R antag cAMP 32 | U2OS cAMP counter inactive | MC4R cAMP antag inactive
COc1ccc(OC(=O)N2C/C(=C/c3ccccc3)C(=O)/C(=C\c3ccccc3)C2)cc1	MC4R antag cAMP 33 | U2OS cAMP counter 15 | MC4R cAMP antag inactive
COc1ccc(/C=C2/CCC(CN3CCOCC3)C2=O)cc1 (stereo unspecified)	none
